≈ marks a conversion by molar mass, not a printed value.
Tests used:
Assay type in all cases: functional
[1] = system: Staphylococcus aureus; test: Antibacterial activity against Staphylococcus aureus ATCC 2523 after 18 hrs by liquid microdilution method; conditions: ATCC 2523, 18 h
Summary of the method: (§1)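 Broth microdilution MIC. Compound dissolved in MeOH at 512 µg/mL, serially diluted 2-fold in Mueller-Hinton medium to 1–128 µg/mL. Each dilution added to wells of Mueller-Hinton medium with standard inoculum; final MeOH below 6%. Plates sealed, agitated, incubated 37 °C, 18 h. MIC is the lowest concentration giving no colour change. Run in triplicate.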

[2] = system: Enterococcus faecalis; test: Antibacterial activity against Enterococcus faecalis ATCC 29212 after 18 hrs by liquid microdilution method; conditions: ATCC 29212, 18 h; summary of the method: as §1
[3] = system: Pseudomonas aeruginosa; test: Antibacterial activity against Pseudomonas aeruginosa ATCC 27853 after 18 hrs by liquid microdilution method; conditions: ATCC 27853, 18 h; summary of the method: as §1
[4] = system: Escherichia coli; test: Antibacterial activity against Escherichia coli ATCC 25922 after 18 hrs by liquid microdilution method; conditions: ATCC 25922, 18 h; summary of the method: as §1

Row | Compound | MIC [1] [µM] | MIC [2] [µM] | MIC [3] [µM] | MIC [4] [µM]
1 | COc1ccc(-c2coc3cc(O)c(OC)c(OC)c3c2=O)cc1 | 97.5 (≈ 32 µg/mL) | 97.5 (≈ 32 µg/mL) | 195 (≈ 64 µg/mL) | 390 (≈ 128 µg/mL)
2 | COc1ccc(-c2coc3cc(O[C@@H]4O[C@H](CO[C@@H]5O[C@@H](C)[C@H](O)[C@@H](O)[C@H]5O)[C@@H](O)[C@H](O)[C@H]4O)c(OC)c(OC)c3c2=O)cc1 | 48.4 (≈ 30.8 µg/mL) | 48.4 (≈ 30.8 µg/mL) | 196 (≈ 125 µg/mL) | > 196
3 | COc1ccc(-c2coc3cc(O[C@@H]4O[C@H](CO[C@@H]5O[C@@H](C)[C@H](O)[C@@H](O)[C@H]5O)[C@@H](O)[C@H](O[C@@H]5O[C@H](CO[C@@H]6O[C@@H](C)[C@H](O)[C@@H](O)[C@H]6O)[C@@H](O)[C@H](O)[C@H]5O)[C@H]4O)c(OC)c(OC)c3c2=O)cc1 | > 135 | > 135 | > 135 | > 135
